Values after ≈ are worked out from the molar mass of the structure shown.
Key:
Format in all cases: functional
Staphylococcus aureus [1] = experiment: Antibacterial activity against methicillin-susceptible Staphylococcus aureus Xen29 infected neutropenic CD1 mouse assessed as mortality at 100 mg/kg, po after 4 days
Outline: (§1)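 Female CD-1 mice (20–25 g) were made neutropenic with cyclophosphamide i.p. at 150 mg/kg 4 days and 100 mg/kg 1 day before infection. They were infected i.p. with a lethal dose of lux strain (2 × 10^7 to 5 × 10^8 CFU/mouse) suspended in 6% hog gastric mucin. A single s.c. or gavage dose was given 1 h later. Survivors were counted daily for 7 days, n=5/group.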

Staphylococcus aureus [2] = experiment: Antibacterial activity against methicillin-resistant Staphylococcus aureus Xen1 infected neutropenic CD1 mouse assessed as mortality at 100 mg/kg, po within 24 hrs; settings: Xen1, 24 h; outline: as §1
Staphylococcus aureus [3] = experiment: Antibacterial activity against methicillin-susceptible Staphylococcus aureus Xen29 infected neutropenic CD1 mouse assessed as mortality at 100 mg/kg, po within 24 hrs; settings: Xen29, 24 h; outline: as §1
Staphylococcus aureus [4] = experiment: Antibacterial activity against methicillin-resistant Staphylococcus aureus Xen1 infected neutropenic CD1 mouse assessed as mortality at 100 mg/kg, po after 4 days; outline: as §1
Staphylococcus aureus [5] = experiment: Antimicrobial activity against bioluminescent methicillin-resistant Staphylococcus aureus Xen1
Outline: (§2)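 MIC by broth microdilution following CLSI guidelines against bioluminescent lux-carrying strains (Xen-1 plasmid-borne lux, Xen-29 chromosomal lux), grown overnight in Mueller-Hinton broth at 37°C.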

Staphylococcus aureus [6] = experiment: Antimicrobial activity against bioluminescent methicillin-susceptible Staphylococcus aureus Xen29; outline: as §2
Staphylococcus aureus [7] = experiment: Reduction in bioluminescent methicillin-sensitive Staphylococcus aureus Xen29 in immunocompetent CD1 mouse with peritonitis at 100 mg/kg, po after 5 hrs relative to control; set-up: scale not given: the % may be the effect or the level left
Outline: (§3)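 Peritonitis in healthy female CD-1 mice (n = 5/group): i.p. Xen-29 (2 × 10^7 to 5 × 10^8 CFU) in 6% mucin, then a single s.c. or gavage dose at 1 h. Controls got saline 10 ml/kg s.c. Mice were anesthetized hourly (pentobarbital 60 mg/kg i.p. or isoflurane) and imaged ventral side up for 1–5 min, to 5 h postdosing. Total flux (photons/s/cm2) over the infected region was averaged per group. Percent reduction is versus time-matched saline controls.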

Staphylococcus aureus [8] = experiment: Reduction in bioluminescent methicillin-resistant Staphylococcus aureus Xen1 in neutropenic CD1 mouse with peritonitis at 100 mg/kg, po after 5 hrs relative to control; set-up: scale not given: the % may be the effect or the level left
Outline: (§4)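 Cyclophosphamide-neutropenic female CD-1 mice (150 mg/kg i.p. day −4, 100 mg/kg day −1) were infected i.p. with a lethal inoculum in 6% mucin. A single s.c. or gavage dose was given 1 h later. Mice were anesthetized and imaged hourly to 5 h. Region-of-interest total flux (photons/s/cm2) was averaged over 5 mice. Percent reduction is relative to time-matched saline (10 ml/kg s.c.) controls.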

Staphylococcus aureus [9] = experiment: Reduction in bioluminescent methicillin-sensitive Staphylococcus aureus Xen29 in neutropenic CD1 mouse with peritonitis at 100 mg/kg, po after 4 hrs relative to control; set-up: scale not given: the % may be the effect or the level left
Outline: (§5)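 Neutropenia was induced with cyclophosphamide 150 mg/kg i.p. at day −4 and 100 mg/kg i.p. at day −1. Mice were then infected i.p. with Xen-29 (2 × 10^7 to 5 × 10^8 CFU) in 6% mucin (n = 5/group) and dosed once, s.c. or by gavage, at 1 h. Luminescence was imaged hourly under anesthesia, 0–5 h postdosing. Mean region-of-interest flux is given as percent reduction versus time-matched saline (10 ml/kg s.c.) controls.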

Staphylococcus aureus [10] = experiment: Reduction in bioluminescent methicillin-sensitive Staphylococcus aureus Xen29 in neutropenic CD1 mouse with peritonitis at 100 mg/kg, po after 3 hrs relative to control; set-up: scale not given: the % may be the effect or the level left; outline: as §5
Staphylococcus aureus [11] = experiment: Reduction in bioluminescent methicillin-resistant Staphylococcus aureus Xen1 in neutropenic CD1 mouse with peritonitis at 100 mg/kg, po after 3 hrs relative to control; set-up: scale not given: the % may be the effect or the level left; outline: as §4
Staphylococcus aureus [12] = experiment: Reduction in bioluminescent methicillin-sensitive Staphylococcus aureus Xen29 in immunocompetent CD1 mouse with peritonitis at 100 mg/kg, po after 4 hrs relative to control; set-up: scale not given: the % may be the effect or the level left; outline: as §3
Staphylococcus aureus [13] = experiment: Reduction in bioluminescent methicillin-resistant Staphylococcus aureus Xen1 in neutropenic CD1 mouse with peritonitis at 100 mg/kg, po after 2 hrs relative to control; set-up: scale not given: the % may be the effect or the level left; outline: as §4
Staphylococcus aureus [14] = experiment: Reduction in bioluminescent methicillin-sensitive Staphylococcus aureus Xen29 in immunocompetent CD1 mouse with peritonitis at 100 mg/kg, po after 3 hrs relative to control; set-up: scale not given: the % may be the effect or the level left; outline: as §3
Staphylococcus aureus [15] = experiment: Reduction in bioluminescent methicillin-sensitive Staphylococcus aureus Xen29 in neutropenic CD1 mouse with peritonitis at 100 mg/kg, po after 5 hrs relative to control; set-up: scale not given: the % may be the effect or the level left; outline: as §5

In the case of CN[C@H](CC(C)C)C(=O)N[C@H]1C(=O)N[C@@H](CC(N)=O)C(=O)N[C@H]2C(=O)N[C@H]3C(=O)N[C@H](C(=O)N[C@H](C(=O)O)c4cc(O)cc(O)c4-c4cc3ccc4O)[C@H](O)c3ccc(c(Cl)c3)Oc3cc2cc(c3O[C@@H]2O[C@H](CO)[C@@H](O)[C@H](O)[C@H]2O[C@H]2C[C@](C)(N)[C@H](O)[C@H](C)O2)Oc2ccc(cc2Cl)[C@H]1O [VANCOMYCIN], the Activity (Staphylococcus aureus [1]) was 100%, the survival at 100 mg/kg (Staphylococcus aureus [2]) was 100% and the survival at 100 mg/kg (Staphylococcus aureus [3]) was 100%. For the same compound, the Activity (Staphylococcus aureus [4]) was 100%.

Compound CC(=O)NC[C@H]1CN(c2ccc(N3CCOCC3)c(F)c2)C(=O)O1 [LINEZOLID] has an MIC (Staphylococcus aureus [5]) of 0.5 µg/mL (≈ 1.48 µM), an MIC (Staphylococcus aureus [6]) of 1 µg/mL (≈ 2.96 µM) and an Activity (Staphylococcus aureus [1]) of 100%. It also gave a survival at 100 mg/kg (Staphylococcus aureus [2]) of 100%, an Activity (Staphylococcus aureus [7]) of 90% and an Activity (Staphylococcus aureus [8]) of 99.2%. It also gave an Activity (Staphylococcus aureus [9]) of 89%, an Activity (Staphylococcus aureus [10]) of 68% and an Activity (Staphylococcus aureus [11]) of 98%. It also gave a survival at 100 mg/kg (Staphylococcus aureus [3]) of 100%, an Activity (Staphylococcus aureus [12]) of 85% and an Activity (Staphylococcus aureus [13]) of 91%. The Activity (Staphylococcus aureus [14]) was 59%, the Activity (Staphylococcus aureus [15]) was 96.6% and the Activity (Staphylococcus aureus [4]) was 100%.

From ChEMBL document CHEMBL1144463, “Rapid bactericidal activity of daptomycin against methicillin-resistant and methicillin-susceptible Staphylococcus aureus peritonitis in mice as measured with bioluminescent bacteria” (2007)
